Experimental findings from ChEMBL document CHEMBL3400116, “Synthesis and activities towards resistant cancer cells of sulfone and sulfoxide griseofulvin derivatives” (Bioorg Med Chem Lett, 2015) are described below.

One may read the inhibition as the change of the read-out against control, counted positive when it falls. A word on the IC50: it is the point on the concentration scale where inhibition reaches its midpoint.

SMILES strings stand for the structures. A value given as a limit tells only on which side of the number the result lay.

The subject of experiment [1] is HCC1937. As to the kind of experiment: Antiproliferative activity against exponentially growing adherent human HCC1937 cells assessed as inhibition of cell proliferation at 10 uM after 48 hrs by luminescence detection based ATPlite assay. As to conditions: HCC1937, 48 h. A general note: Cellular ATP, detected with luciferase, serves as a proxy for viable cell number.

Experiment [2] can be described thus: Antiproliferative activity against exponentially growing adherent human SCC114 cells assessed as inhibition of cell proliferation after 72 hrs by luminescence detection based ATPlite assay. The class given is functional. As to conditions: SCC114, 72 h. The method in brief: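 SCC-114 cells seeded at 10^3 cells/well in 96-well plates and left to grow exponentially as adherent cultures. After 72 h exposure at 37 °C in 5% CO2, viability was read by ATPlite luminescence of ATP from viable cells. IC50 came from nonlinear regression with a sigmoidal dose-response and variable Hill slope.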

Experiment [3] deals with HCC1937. As to the kind of experiment: Antiproliferative activity against exponentially growing adherent human HCC1937 cells assessed as inhibition of cell proliferation after 48 hrs by luminescence detection based ATPlite assay. As to conditions: HCC1937, 48 h.

As to `CCC1=C[C@@H]2CN(C1)Cc1c([nH]c3ccccc13)[C@@](C(=O)OC)(c1cc3c(cc1OC)N(C)[C@H]1[C@@](O)(C(=O)OC)[C@H](OC(C)=O)[C@]4(CC)C=CCN5CC[C@]31[C@@H]54)C2` [VINORELBINE], the inhibition at 10 µM in the experiment with HCC1937 [1] was determined as 0%. Further, the IC50 is 0.07 nM in experiment [2] and over 10000 nM with HCC1937 [3].
Turning to `COc1cc(OC)c2c(c1Cl)O[C@]1(C2=O)C(OCc2ccccc2)=CC(=O)C[C@H]1C`, in the experiment on HCC1937 [1], the inhibition at 10 µM was 0%. For the same compound, the IC50 in experiment [2] is 980 nM; in the experiment on HCC1937 [3] it was over 10000 nM.
Take `COc1cc(OC)c2c(c1Cl)O[C@]1(C2=O)C(SCc2ccccc2)=CC(=O)C[C@H]1C`: the IC50 in the experiment with HCC1937 [3] was over 10000 nM.
For the compound `COc1cc(OC)c2c(c1Cl)O[C@]1(C2=O)C(S(=O)(=O)CCN(C)C)=CC(=O)C[C@H]1C`, the figures for the IC50 (in experiment [2]; with HCC1937 [3]) were 2800 nM and 5900 nM, respectively.
For the compound `C/C(=C\c1csc(C)n1)[C@@H]1C[C@@H]2O[C@]2(C)CCC[C@H](C)[C@H](O)[C@@H](C)C(=O)C(C)(C)[C@@H](O)CC(=O)O1` [PATUPILONE], in the experiment on HCC1937 [1], the inhibition at 10 µM is 0%. The IC50 in experiment [2] is 0.17 nM; with HCC1937 [3], over 10000 nM.
Regarding `CC(=O)O[C@H]1C(=O)[C@@]2(C)[C@H]([C@H](OC(=O)c3ccccc3)[C@]3(O)C[C@H](OC(=O)[C@H](O)[C@@H](NC(=O)c4ccccc4)c4ccccc4)C(C)=C1C3(C)C)[C@]1(OC(C)=O)CO[C@@H]1C[C@@H]2O` [PACLITAXEL], the inhibition at 10 µM in the experiment on HCC1937 [1] stood at 0%. Also, the figures for the IC50 (in experiment [2]; in the experiment with HCC1937 [3]) were 0.3 nM and over 10000 nM, respectively.
Take `COc1cc(OC)c2c(c1Cl)O[C@@]1(C=C(S(=O)(=O)Cc3ccccc3)C(=O)C[C@H]1C)C2=O`: the IC50 in the experiment with HCC1937 [3] came out at 900 nM.
With `COc1cc(OC)c2c(c1Cl)O[C@]1(C2=O)C(S(=O)(=O)c2ccccc2)=CC(=O)C[C@H]1C`, the values for the IC50 (in experiment [2]; in the experiment with HCC1937 [3]) were 1000 nM and 1600 nM, respectively.
Regarding `COC1=CC(=O)C[C@@H](C)[C@]12Oc1c(Cl)c(OC)cc(OC)c1C2=O` [GRISEOFULVIN], the inhibition at 10 µM in the experiment on HCC1937 [1] is 0%. The IC50 was 6400 nM in experiment [2] and over 10000 nM with HCC1937 [3].
In the case of `COc1cc(OC)c2c(c1Cl)O[C@@]1(C=C([S+]([O-])Cc3ccccc3)C(=O)C[C@H]1C)C2=O` (some centres undefined), in experiment [2], the half-inhibitory concentration (IC50) turned out to be 20 nM.
Consider `COc1cc(OC)c2c(c1Cl)O[C@]1(C2=O)C(S(C)(=O)=O)=CC(=O)C[C@H]1C`, for which the inhibition at 10 µM in the experiment with HCC1937 [1] came out at 40%. Also, the IC50 in experiment [2] was 1900 nM; in the experiment on HCC1937 [3], over 10000 nM.
Taken in the same sequence, the figures for `COc1cc(OC)c2c(c1Cl)O[C@]1(C2=O)C(SCCN(C)C)=CC(=O)C[C@H]1C` were 0%, 1450 nM and over 10000 nM.
Consider `COc1cc(OC)c2c(c1Cl)O[C@@]1(C=C(S(=O)(=O)c3ccccc3)C(=O)C[C@H]1C)C2=O`, for which the IC50 was found to be 400 nM in experiment [2] and 700 nM in the experiment on HCC1937 [3].
Regarding `COc1cc(OC)c2c(c1Cl)O[C@@]1(C=C([S+]([O-])c3ccccc3)C(=O)C[C@H]1C)C2=O` (some centres undefined), the values for the IC50 (in experiment [2]; in the experiment with HCC1937 [3]) were 250 nM and 400 nM, respectively.
In the case of `COc1cc(OC)c2c(c1Cl)O[C@]1(C2=O)C(S(=O)(=O)Cc2ccccc2)=CC(=O)C[C@H]1C`, the IC50 in experiment [2] was determined as 400 nM; in the experiment with HCC1937 [3], 1400 nM.
